Values after ≈ are worked out from the molar mass of the structure shown.
What was measured:
HCT-116 [1] = experiment: (§1) Hypoxia radiosensitization activity in human HCT116 cells assessed as sensitizer enhancement ratio by measuring ratio of radiation dose for 1% survival in absence to presence of compound at 0.82 mM preincubated for 1 hr followed by irradiation measured after 10 days by methylene blue staining-based cell counting method relative to misonidazole; type: functional
[2] = Solubility of the compound in alphaMEM containing 5% FCS and 1% DMSO by HPLC analysis; type: physicochemical
Summary of the method: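 Saturated drug solutions were incubated at 37 °C in αMEM with 5% FCS and 1% DMSO. Dissolved drug was quantified by HPLC.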

HCT-116 [3] = experiment: Cytotoxicity against human HCT116 cells incubated for 4 hrs under anaerobic condition measured after 5 days by sulforhodamine B assay; type: functional, cell-based
Summary of the method: (§2)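 STR-authenticated, mycoplasma-free HCT116 cells in αMEM + 5% FCS were seeded at 700 cells/well and allowed 2 h to attach. Drug was added from DMSO stocks (<1% DMSO) in serial 3-fold dilutions for 4 h, oxic or anoxic (Pd-catalyst anaerobic chamber, medium pre-equilibrated ≥3 days). After washing, cells regrew for 5 days before SRB staining and IC50 determination.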

HCT-116 [4] = experiment: Hypoxic cytotoxicity ratio of IC50 for human HCT116 cells under oxic condition to IC50 for human HCT116 cells under anoxic condition
Summary of the method: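 HCT116 cells, 700 per well and attached 2 h, got a 4 h exposure to 3-fold serial dilutions (<1% DMSO) under air or in a Pd-catalyst anaerobic chamber with pre-equilibrated medium. Cells were washed, regrown 5 days, and stained with sulforhodamine B to give IC50. HCR = oxic IC50 / anoxic IC50.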

HCT-116 [5] = experiment: (§3) Hypoxia radiosensitization activity in human HCT116 cells assessed as survival ratio by measuring ratio of cell survival with 15 Gy radiation in absence to presence of compound at anoxic IC50 preincubated for 1 hr followed by 15 Gy irradiation measured after 10 days by methylene blue staining-based cell counting method; type: functional
Summary of the method: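 Anoxic HCT116 cells were seeded at 10^5/well and treated at the anoxic IC50 concentration for 1 h at room temperature. They were irradiated with 15 Gy (60Co, ~2 Gy/min) in a sealed steel box, then plated clonogenically. Colonies of >50 cells were counted […]. SR15 = survival with radiation / survival with drug + radiation.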

HCT-116 [6] = experiment: as §1, with “method” for “method relative to misonidazole”; type: functional
HCT-116 [7] = experiment: as §3, with “with” for “with 15 Gy”, “0.82 mM” for “anoxic IC50”, “6 to 29” for “15”; type: functional
HCT-116 [8] = experiment: (§4) Hypoxia radiosensitization activity in human HCT116 cells assessed as survival ratio by measuring ratio of cell survival with radiation in absence to presence of compound at 0.82 mM preincubated for 1 hr followed by 6 to 29 Gy irradiation measured after 10 days by methylene blue staining-based cell counting method relative to misonidazole; type: functional
HCT-116 [9] = experiment: Cytotoxicity against human HCT116 cells at anoxic IC50 incubated for 1 hr at 21 degC by clonogenic survival assay; conditions: hct-116, 1 h
HCT-116 [10] = experiment: as §1, with “0.81” for “0.82”, “method” for “method relative to misonidazole”; type: functional
HCT-116 [11] = experiment: as §1, with “0.81” for “0.82”; type: functional
HCT-116 [12] = experiment: as §4, with “0.81” for “0.82”, “method” for “method relative to misonidazole”; type: functional
HCT-116 [13] = experiment: as §4, with “0.81” for “0.82”; type: functional
HCT-116 [14] = experiment: Cytotoxicity against human HCT116 cells incubated for 4 hrs under aerobic condition measured after 5 days by sulforhodamine B assay; type: cell-based; summary of the method: as §2
[15] = Electrophilicity of the compound in pH 7 phosphate buffer assessed as one-electron reduction potential
Summary of the method: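 The one-electron reduction potential was set by pulse radiolysis equilibria at pH 7.0 (2.5 mM phosphate), established within 20 µs against benzylviologen, methylviologen or triquat. ΔE came from equilibrium constants via the Nernst equation, at three concentration ratios and 22 ± 2 °C.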

HCT-116 [16] = experiment: as §1, with “4.39” for “0.82”, “method” for “method relative to misonidazole”; type: functional
HCT-116 [17] = experiment: as §1, with “4.39” for “0.82”; type: functional
HCT-116 [18] = experiment: as §4, with “4.39” for “0.82”, “method” for “method relative to misonidazole”; type: functional
HCT-116 [19] = experiment: as §4, with “4.39” for “0.82”; type: functional
HCT-116 [20] = experiment: as §4, with “2.86” for “0.82”, “method” for “method relative to misonidazole”; type: functional
HCT-116 [21] = experiment: as §4, with “2.86” for “0.82”; type: functional
HCT-116 [22] = experiment: as §4, with “0.7” for “0.82”, “method” for “method relative to misonidazole”; type: functional
HCT-116 [23] = experiment: as §4, with “0.7” for “0.82”; type: functional

Q: Which “fold change (FC)” value (HCT-116 [1]) does the source give for `Cc1ncc([N+](=O)[O-])n1CCS(=O)(=O)NCCN(C)C` here?
A: The value was 1.06.

Q: What about the solubility [2] of the same compound?
A: Its solubility is 46.8 mM (≈ 14.3 mg/mL).

Q: And the IC50 (HCT-116 [3])?
A: The IC50 was 800 µM.

Q: And the “Ratio IC50” value (HCT-116 [4])?
A: Its value is 6.

Q: What about the Ratio (HCT-116 [5]) of the same compound?
A: Its Ratio is 11.

Q: What about the Ratio (HCT-116 [6]) of the same compound?
A: The Ratio was 1.57.

Q: And the Ratio (HCT-116 [7])?
A: The Ratio was 14.9.

Q: What about the “fold change (FC)” value (HCT-116 [8]) of the same compound?
A: Its value is 1.51.

Q: And the Activity (HCT-116 [9])?
A: Its Activity is “Non-Toxic”.

Q: Which solubility [2] does the source give for `O=[N+]([O-])c1nccn1CCS(=O)(=O)NCCO` here?
A: Its solubility is 75.3 mM (≈ 19.9 mg/mL).

Q: What about the IC50 (HCT-116 [3]) of the same compound?
A: Its IC50 is 800 µM.

Q: What about the “Ratio IC50” value (HCT-116 [4]) of the same compound?
A: The value was 8.

Q: What about the Ratio (HCT-116 [5]) of the same compound?
A: Its Ratio is 12.

Q: What about the Ratio (HCT-116 [10]) of the same compound?
A: Its Ratio is 1.27.

Q: What about the “fold change (FC)” value (HCT-116 [11]) of the same compound?
A: The value was 0.92.

Q: What about the Ratio (HCT-116 [12]) of the same compound?
A: The Ratio was 4.2.

Q: And the “fold change (FC)” value (HCT-116 [13])?
A: Its value is 0.54.

Q: What about the IC50 (HCT-116 [14]) of the same compound?
A: The IC50 was 380 to 4800 µM.

Q: And the Activity [15]?
A: Its Activity is -391 mV.

Q: And the Activity (HCT-116 [9])?
A: Its Activity is “Non-Toxic”.

Q: For `COCCNS(=O)(=O)CCn1cncc1[N+](=O)[O-]`, which solubility [2] is on record?
A: Its solubility is 24.4 mM (≈ 6.79 mg/mL).

Q: And the IC50 (HCT-116 [3])?
A: The IC50 was 4400 µM.

Q: And the “Ratio IC50” value (HCT-116 [4])?
A: Its value is 2.5.

Q: What about the Ratio (HCT-116 [5]) of the same compound?
A: The Ratio was 122.

Q: What about the Ratio (HCT-116 [16]) of the same compound?
A: Its Ratio is 1.56.

Q: What about the “fold change (FC)” value (HCT-116 [17]) of the same compound?
A: Its value is 1.08.

Q: What about the Ratio (HCT-116 [18]) of the same compound?
A: Its Ratio is 26.

Q: What about the “fold change (FC)” value (HCT-116 [19]) of the same compound?
A: Its value is 2.23.

Q: What about the Activity [15] of the same compound?
A: The Activity was -450 mV.

Q: What about the Activity (HCT-116 [9]) of the same compound?
A: Its Activity is “Non-Toxic”.

Q: Which Ratio (HCT-116 [20]) does the source give for `COCCNS(=O)(=O)CCn1c([N+](=O)[O-])cnc1C` here?
A: The Ratio was 4.8.

Q: And the “fold change (FC)” value (HCT-116 [21])?
A: The value was 0.58.

Q: And the Activity (HCT-116 [9])?
A: Its Activity is “Non-Toxic”.

Q: With `Cc1ncc([N+](=O)[O-])n1CCS(=O)(=O)NCCN1CCCC1` as the compound, how does the Ratio (HCT-116 [22]) read?
A: The Ratio was 13.6.

Q: What about the “fold change (FC)” value (HCT-116 [23]) of the same compound?
A: Its value is 1.51.

Q: What about the Activity (HCT-116 [9]) of the same compound?
A: The Activity was “Non-Toxic”.
